Yeast fitness data for 167 variants are collected here from the RNAGym collection of RNA variant scans (doi:10.1126/science.aae0568).

To fix the notation:
B1: tRNA (parent)
chain: GUUCCGUUGGCGUAAUGGUAACGCGUCUCCCUCCUAAGGAGAAGACUGCGGGUUCGAGUCCCGUACGGAACG

Fewer inactive variants are shown than the library holds.

The variants in the series derive from B1. Nature of the series: yeast fitness relative to wild type (ratio to wild type); higher = fitter; tRNA-Arg(CCU), competitive growth, 37 C, YPD. Put shortly:
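Genotype frequency changes were the basis for Darwinian fitness relative to wild type. The frequencies came from 100-nucleotide paired-end sequencing of gene amplicons from the start population and each end population of pooled yeast strains with tRNA-Arg(CCU) gene variants at the native locus. Competition ran in YPD at 37°C for 24 hours in six replicates, genotypes needed ≥ 100 starting reads, and estimates < 0.5 were set to 0.5.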
Regarding C11A A21C C34A A57U C61A, the yeast fitness is 0.539.
For the variant C5U U7A A20C G68C, the yeast fitness is ≤ 0.5.
Regarding G25C A40U A42C G52A, the yeast fitness is ≤ 0.5.
Next, G6A G17A U19G: 0.512.
In the case of A21G A43G it was 1.04; in that of G17A A37C U54A C55A C66G, ≤ 0.5; in that of U8G A21C C24U C33A, ≤ 0.5.
G9A U47A: the yeast fitness was found to be 0.796.
In the case of C4G U16C C31U G51A it was 0.533.
In the case of G17A A40G it was 0.722.
In the case of U3C C46U A65U it was 0.739.
C5A G23A C46U G50C C61A A70C: the yeast fitness is ≤ 0.5.
In the case of A20G A45G C49U it was 0.687; in that of A15C A21G C22U C49U, ≤ 0.5; in that of G12C U16A U26A G67U, ≤ 0.5.
As to C24G A57G C61A A65C C66U, the yeast fitness was ≤ 0.5.
Next, U2C C61G U64C: ≤ 0.5; A37U C49U C61U: 0.527; U19C A45C: 0.861.
In the case of C27G A43C G56C it was ≤ 0.5; in that of A42G A45C, 0.856; in that of C5U A21U C30G, 0.632.
Next, U8G A21U C27G A57G: ≤ 0.5; C33A G52A A65U: ≤ 0.5; G10A C55G G58A: ≤ 0.5.
Consider C33G G52C C61U, for which the yeast fitness came to 0.566.
Consider U2C A15G G44A G50C A70G, for which the yeast fitness was ≤ 0.5.
In the case of U7A U28C it was 0.711; in that of A14G C27U C55A, 0.56; in that of G6A C22A U35A C49G G63C, ≤ 0.5.
Next, C4G C55U G68C: 0.56.
In the case of U13C C24G C60G it was ≤ 0.5; in that of U3A C24G C31U C62U A65C, ≤ 0.5.
As to U26A A65G, the yeast fitness is 0.822.
Turning to U16A G41C, the yeast fitness was 0.668.
Turning to G25A C29U A57U C62A A69G, the yeast fitness was ≤ 0.5.
On to C30A A70G, for which the yeast fitness is 0.983.
In the case of A40C A65U C66A it was 0.562; in that of C11G C46A C61G A65G, ≤ 0.5.
For the variant A15U C27U U47C G68C, the yeast fitness is ≤ 0.5.
Consider A21U A37U A43C C61U A70G, for which the yeast fitness amounted to 0.517.
Next, A14U U28C C49U G50A C61G A69C: 0.621; C60G C66G G68A: ≤ 0.5; U2A C24U C30U C34U G52A C66G: ≤ 0.5.
In the case of G44A U59A it was 0.601.
Next, A42G C46A G68A A70U: 0.568; C11G A65U: 0.656; C24G C29G G67A: 0.57.
U16C C29G U53A U64C: the yeast fitness was ≤ 0.5.
With C22G U64A, the yeast fitness stood at 0.696.
Next, C5G A14G C33A G56A U59C C61A: ≤ 0.5.
U2C G18C G25C A40C G51A G56A C66G: the yeast fitness was ≤ 0.5.
In the case of C27A U28A A70U it was ≤ 0.5; in that of G12A G48C G67C, ≤ 0.5.
In the case of U2G C22A A36G G52A C66A A69U it was ≤ 0.5; in that of A21C G63A, 0.88.
Next, C30U A45G G58A: 0.663.
For G12A G17A A21C C29U, the yeast fitness was ≤ 0.5.
In the case of G18A G50A C61U it was ≤ 0.5; in that of C11U A21U U54A A70G, ≤ 0.5; in that of U13C C22U C27U A37C A57G, ≤ 0.5.
Next, U7G C22A C61G: ≤ 0.5; C34A A36U: 0.518.
Next, C11U U19A A43U C49U U59A G63A: ≤ 0.5; G23A C33G C46G C66A: 0.529; G10C C49A C62U: ≤ 0.5.
C31G C34U G67U: the yeast fitness was ≤ 0.5.
Next, C34U C61G A70U: ≤ 0.5; C22A A42G: 0.923.
Next, C11A A43U C46U U47G G58A: ≤ 0.5; C34U A37C G63A: ≤ 0.5; C4A C46U: 0.903.
Regarding C24U C34U G58A, the yeast fitness is ≤ 0.5.
In the case of A21C A37C C55G G58A it was ≤ 0.5; in that of C11U C34A A36C G67C, ≤ 0.5; in that of G39C A43G U53A C62A G68C, ≤ 0.5.
In the case of C29A U53A it was 0.51.
As to A57G C61G C66U, the yeast fitness was ≤ 0.5.
In the case of C11U A15G C46A it was 0.915; in that of C30U U35C A43C G67U, ≤ 0.5.
Next, C33G U47G A57G A69U: 0.509; U28C A36G: 0.989.
As to A21U U26G G50C, the yeast fitness was 0.586.
Next, A15U C27A A65C A69C: 0.577; C5G G9C A21G: 0.531; G6C A14C C29U C34G C46U A57G C66A G68C: ≤ 0.5.
Regarding A15C A21C A40C U59G C60G, the yeast fitness was ≤ 0.5.
Next, U19C C34U C49A G56C C62A A65C: ≤ 0.5.
In the case of G38A G48A C49G A70U it was ≤ 0.5; in that of C5A C11G C27A C34U G39A, 0.683; in that of C11A C30U, 0.598.
In the case of G12A C24U A36C C46U C60U A65C it was 0.729; in that of C11U A15C A40U, 0.543.
Consider U2A U54A A65U, for which the yeast fitness was ≤ 0.5.
C11U A20G C24G G63C: the yeast fitness is ≤ 0.5.
In the case of A20G U35C G50C it was ≤ 0.5; in that of C5U A21G C24A A42C G63A, ≤ 0.5; in that of C4G A40U A45U G67A, ≤ 0.5.
Regarding U8A U26G C46G, the yeast fitness is ≤ 0.5.
Next, A15G G44A G50C A70G: ≤ 0.5.
In the case of C11G G48A G63A A65C it was ≤ 0.5; in that of G12C G39C G50C C61G, ≤ 0.5.
In the case of U32A C34U C55G C62U G68C, the yeast fitness is ≤ 0.5.
In the case of U3A U13A G23C A36C A70C it was 0.596; in that of G23C A42C, 0.721.
C5A G17C G18C C60U: the yeast fitness is ≤ 0.5.
Take C33G C34U: the yeast fitness came out at 0.563.
In the case of C31G G44C A69C it was 0.611; in that of U3C U28G G39C, ≤ 0.5; in that of A15G A37U C61A, ≤ 0.5.
Next, C5G A57G: 0.882.
With A15U C27G U59C, the yeast fitness is ≤ 0.5.
In the case of U19A G25C C33A A37G it was ≤ 0.5; in that of C11U A20U C24U C29A A70G, ≤ 0.5; in that of A14U G48C A70C, ≤ 0.5.
Next, G44C A45U: 0.905; U13C C22U G38C A57C: 0.599.
Next, U19C C22U G50A U64C: ≤ 0.5; G6C U54C: 0.898.
Take U16C U54C G63A: the yeast fitness came out at 0.501.
In the case of C30U C49U A70C it was 0.543.
Next, C5G G51U C55G A65C: ≤ 0.5.
A37C A43U A65U: the yeast fitness came out at 0.651.
As for C34U G56C, the yeast fitness was 0.51.
In the case of U7C A21U C22A it was ≤ 0.5; in that of U16C C62G, 0.717.
In the case of U19A C27U G44C G48C it was ≤ 0.5; in that of U7A G41C G63C A65U, ≤ 0.5; in that of G10A A20G, 0.649.
Next, A40G C62U A69C: 0.725; U3G C55A G58A: ≤ 0.5.
In the case of G25C G39C U54G A65U, the yeast fitness turned out to be 0.514.
In the case of U16C G39A C61G C62G it was ≤ 0.5; in that of A57U A69U, 0.668; in that of G6A C24U G38A C61G C66U A69U, ≤ 0.5.
In the case of C5G A14U G18A A21U C31U C60U C61U C66G it was ≤ 0.5.
Next, A20C A43U G48C: 0.615; A15G U26G C30U: ≤ 0.5.
On to G6A C29G A37U G56C G67C, for which the yeast fitness was ≤ 0.5.
In the case of A36U C46G C62A A69C it was 0.562; in that of U2A C22G G25C C61G, 0.703.
Next, G6A A20C A45U C46U A57C: 0.501.
In the case of C55G A65U it was 0.692.
C5G A37G C46G A57G: the yeast fitness is ≤ 0.5.
As to A14G U28G C29U C49U U54A C55U A70C, the yeast fitness was 0.603.
Next, C34G G38C A40U G48C C49G: ≤ 0.5; U3C U28A C34U U47C C60U: ≤ 0.5.
In the case of U2A G39A G48C it was ≤ 0.5; in that of A20G C31G C55G A70G, ≤ 0.5.
For the variant U26C A40C A43G G44A, the yeast fitness was ≤ 0.5.
Next, U2C C30U C31G: 0.771; U28C G48C U53C: 0.553.
Consider U64A A65U, for which the yeast fitness came out at 0.718.
In the case of A15U A42U C49G C60A it was ≤ 0.5; in that of A21G C29A G48C, 0.57; in that of C5U U19A A40C C49G C55G A69U, ≤ 0.5.
Consider C33U A37U C62U, for which the yeast fitness was ≤ 0.5.
Next, G12A C31U C61U U64A: ≤ 0.5.
Next, C30U G38U: 0.824; C22U G63A A70C: 0.508; C4G G17A C29U C66U: ≤ 0.5.
Next, A21U A45U G67C: 0.598; U13A C46A U64C: 0.609; C5U C11A U13C C24G C30G C60U A69U: ≤ 0.5.
As to A20C C33A A65U, the yeast fitness is ≤ 0.5.
Next, U13C C27A: 0.963.
In the case of U19A G25A A40C C46U it was 0.588.
